The values below come from ChEMBL document CHEMBL1145645, “Bis-tetrahydroisoquinoline derivatives: AG525E1, a new step in the search for non-quaternary non-peptidic small conductance Ca(2+)-activated K(+) channel blockers” (Bioorg Med Chem Lett, 2008).

Series [1] in a line: Inhibition of apamin-sensitive SK channel.
Series [2] deals with Small conductance calcium-activated potassium channel protein 3 (Homo sapiens, UniProt Q9UGI6). As to the kind of experiment: Inhibition of SK3 expressed in CHO FlipIn cells by whole cell patch-clamp assay. It is filed as cell-based. In general terms: Patch clamp records ionic current or voltage across a cell membrane.
Sequence of Small conductance calcium-activated potassium channel protein 3 (Q9UGI6 whole entry): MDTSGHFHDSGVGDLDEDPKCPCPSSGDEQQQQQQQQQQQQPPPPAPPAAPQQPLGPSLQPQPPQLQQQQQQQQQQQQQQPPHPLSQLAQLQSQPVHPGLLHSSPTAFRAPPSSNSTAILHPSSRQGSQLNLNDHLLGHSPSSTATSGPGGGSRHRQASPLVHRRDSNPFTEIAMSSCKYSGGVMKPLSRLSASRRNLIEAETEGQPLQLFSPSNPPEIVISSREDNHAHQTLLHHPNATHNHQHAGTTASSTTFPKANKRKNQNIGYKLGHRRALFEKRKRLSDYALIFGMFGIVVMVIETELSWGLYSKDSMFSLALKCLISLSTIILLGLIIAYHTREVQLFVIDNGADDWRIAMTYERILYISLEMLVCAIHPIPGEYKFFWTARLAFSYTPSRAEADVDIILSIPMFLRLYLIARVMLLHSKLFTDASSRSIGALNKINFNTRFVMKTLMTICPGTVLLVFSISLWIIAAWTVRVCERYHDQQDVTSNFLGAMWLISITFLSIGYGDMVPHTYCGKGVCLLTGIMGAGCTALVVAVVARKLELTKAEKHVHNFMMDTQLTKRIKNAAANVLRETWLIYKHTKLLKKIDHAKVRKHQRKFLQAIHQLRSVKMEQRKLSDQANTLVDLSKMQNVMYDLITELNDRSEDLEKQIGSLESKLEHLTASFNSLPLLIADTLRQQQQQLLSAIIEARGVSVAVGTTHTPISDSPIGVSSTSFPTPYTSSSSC
Series [3] is described as follows: Inhibition of apamin-sensitive SK channel at 10 uM.
Series [4] has as its target Small conductance calcium-activated potassium channel protein 2 (Homo sapiens, UniProt Q9H2S1). As to the kind of experiment: Inhibition of SK2 expressed in CHO FlipIn cells by whole cell patch-clamp assay. It is filed as cell-based.
Series [5] in a line: Lipophilicity, log P of the compound. The format is physicochemical. The conditions noted are these: octanol/water. The essentials: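 logP by potentiometric titration on a Sirius PCA200 analyser; at least three titrations at different phase volume ratios, mean logP reported; sample acidified to pH 1.8–2.0 with 0.5 M HCl, titrated with 0.5 M KOH to pH 12.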
The nature of series [6]: Inhibition of sigma 2 receptor at 10 uM.
Series [7] concerns the target Small conductance calcium-activated potassium channel protein 1 (Homo sapiens, UniProt Q92952). Description: Inhibition of SK1 expressed in CHO FlipIn cells by whole cell patch-clamp assay. The format is cell-based. The essentials:
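Whole-cell patch clamp on CHO FlipIn cells stably transfected with SK1, grown in Ham's F-12 with 10% calf serum, streptomycin/penicillin and hygromycin-B. Pipette solution (mM): KCl 130, EGTA 10, CaCl2 8.751, MgCl2 1.08, Hepes 10 ([…]), pH 7.2. K+ currents at −50 mV; percent inhibition at increasing concentrations, normalised to full block by 100 µM N-methyl-laudanosine.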

Series [8] addresses D(2) dopamine receptor (Homo sapiens) (UniProt P14416). Description: Inhibition of dopamine D2 receptor at 10 uM.
A short description of series [9]: Dissociation constant, pKa at pH 1.8 to 2.0. It is filed as physicochemical. Put shortly: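 pKa by potentiometric titration on a Sirius PCA200 analyser; at least three aqueous solutions titrated; sample acidified to pH 1.8–2.0 with 0.5 M aqueous HCl, then titrated with 0.5 M aqueous KOH to pH 12.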
Series [10] in a line: Inhibition of L-type calcium channel at 10 uM.
Series [11] concerns the target Histamine H3 receptor (Homo sapiens) (UniProt Q9Y5N1). As to the kind of experiment: Inhibition of histamine H3 receptor at 10 uM.
Series [12] deals with T1, 5-hydroxytryptamine receptor 1A (Homo sapiens) (UniProt P08908).
T1 sequence (whole entry): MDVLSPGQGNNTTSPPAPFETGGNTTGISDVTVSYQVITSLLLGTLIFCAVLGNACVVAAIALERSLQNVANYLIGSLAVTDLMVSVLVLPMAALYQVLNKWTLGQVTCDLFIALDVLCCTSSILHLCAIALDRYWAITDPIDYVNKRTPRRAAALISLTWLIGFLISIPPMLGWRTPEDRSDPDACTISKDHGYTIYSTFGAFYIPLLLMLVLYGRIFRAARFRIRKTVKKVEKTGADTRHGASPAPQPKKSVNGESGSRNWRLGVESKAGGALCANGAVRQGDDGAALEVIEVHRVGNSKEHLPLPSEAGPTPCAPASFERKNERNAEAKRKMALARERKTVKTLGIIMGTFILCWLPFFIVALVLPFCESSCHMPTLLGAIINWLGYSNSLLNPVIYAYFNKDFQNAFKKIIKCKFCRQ
Description: Inhibition of 5HT1A receptor at 10 uM.

Sequence of Histamine H3 receptor (Homo sapiens) (Q9Y5N1 whole entry): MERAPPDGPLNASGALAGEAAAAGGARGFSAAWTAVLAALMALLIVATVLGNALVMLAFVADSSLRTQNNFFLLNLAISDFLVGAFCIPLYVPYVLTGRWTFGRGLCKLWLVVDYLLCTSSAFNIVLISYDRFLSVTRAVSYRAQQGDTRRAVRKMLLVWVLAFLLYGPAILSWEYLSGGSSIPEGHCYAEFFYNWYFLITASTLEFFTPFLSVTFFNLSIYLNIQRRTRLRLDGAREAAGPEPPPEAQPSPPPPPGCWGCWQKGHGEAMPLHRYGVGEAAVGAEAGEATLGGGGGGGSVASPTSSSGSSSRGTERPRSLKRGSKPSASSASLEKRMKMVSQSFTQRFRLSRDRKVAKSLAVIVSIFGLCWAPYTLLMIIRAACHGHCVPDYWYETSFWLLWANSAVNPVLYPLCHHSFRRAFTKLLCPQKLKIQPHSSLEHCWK
Sequence of Small conductance calcium-activated potassium channel protein 1 (Q92952 whole entry): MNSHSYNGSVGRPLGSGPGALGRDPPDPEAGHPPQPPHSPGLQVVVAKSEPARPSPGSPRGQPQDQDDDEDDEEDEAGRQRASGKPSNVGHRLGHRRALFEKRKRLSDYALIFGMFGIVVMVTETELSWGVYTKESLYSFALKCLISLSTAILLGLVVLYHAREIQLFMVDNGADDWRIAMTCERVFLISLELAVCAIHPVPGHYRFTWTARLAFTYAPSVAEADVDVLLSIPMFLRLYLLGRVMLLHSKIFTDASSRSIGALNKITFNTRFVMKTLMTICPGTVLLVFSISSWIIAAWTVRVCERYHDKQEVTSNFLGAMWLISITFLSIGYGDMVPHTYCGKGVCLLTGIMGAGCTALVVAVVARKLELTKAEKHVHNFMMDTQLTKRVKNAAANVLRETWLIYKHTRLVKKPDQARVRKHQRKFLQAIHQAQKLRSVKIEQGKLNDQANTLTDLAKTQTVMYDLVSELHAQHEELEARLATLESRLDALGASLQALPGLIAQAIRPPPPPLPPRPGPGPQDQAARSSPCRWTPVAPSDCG
Sequence of Small conductance calcium-activated potassium channel protein 2 (Q9H2S1 whole entry): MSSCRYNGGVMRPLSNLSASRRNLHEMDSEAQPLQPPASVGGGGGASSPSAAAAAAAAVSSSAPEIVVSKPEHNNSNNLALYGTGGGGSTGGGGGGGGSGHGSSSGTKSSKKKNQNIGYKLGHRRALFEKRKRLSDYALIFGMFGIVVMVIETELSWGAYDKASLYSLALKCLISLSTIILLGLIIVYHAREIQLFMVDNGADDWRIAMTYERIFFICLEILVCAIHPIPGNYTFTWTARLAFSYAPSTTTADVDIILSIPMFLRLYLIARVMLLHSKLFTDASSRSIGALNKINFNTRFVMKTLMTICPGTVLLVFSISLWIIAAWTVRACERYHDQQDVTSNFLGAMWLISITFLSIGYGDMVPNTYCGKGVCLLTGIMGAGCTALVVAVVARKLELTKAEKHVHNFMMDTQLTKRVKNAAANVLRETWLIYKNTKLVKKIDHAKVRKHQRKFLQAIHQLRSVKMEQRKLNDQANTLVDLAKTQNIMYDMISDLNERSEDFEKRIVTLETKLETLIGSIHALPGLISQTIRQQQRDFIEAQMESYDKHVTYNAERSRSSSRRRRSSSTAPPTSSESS
Sequence of D(2) dopamine receptor (Homo sapiens) (P14416 whole entry): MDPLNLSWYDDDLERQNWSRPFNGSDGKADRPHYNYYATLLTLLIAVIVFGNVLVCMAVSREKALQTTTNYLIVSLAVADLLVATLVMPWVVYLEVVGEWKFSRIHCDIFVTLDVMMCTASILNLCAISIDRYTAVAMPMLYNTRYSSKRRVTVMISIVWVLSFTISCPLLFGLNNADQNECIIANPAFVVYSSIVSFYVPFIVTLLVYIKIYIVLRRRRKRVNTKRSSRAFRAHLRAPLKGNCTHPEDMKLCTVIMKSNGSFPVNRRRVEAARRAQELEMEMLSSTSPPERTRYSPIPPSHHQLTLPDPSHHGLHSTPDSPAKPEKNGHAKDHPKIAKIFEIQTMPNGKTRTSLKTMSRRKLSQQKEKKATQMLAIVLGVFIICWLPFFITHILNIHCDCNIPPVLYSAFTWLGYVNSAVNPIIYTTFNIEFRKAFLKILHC

One may read the Ki as the dissociation constant of the complex between target and ligand, obtained from inhibition or displacement. Low readings indicate higher affinity, high ones lower affinity. Turning to `COc1ccc(C[C@H]2c3cc(OC)c(OC)cc3CC[N+]2(C)C)cc1OC` [LAUDANOSINE METHIODIDE], in series [1], the affinity, expressed as Ki, was 1600 nM.
In general, IC50 refers to the point on the concentration scale where inhibition reaches its midpoint. What is called inhibition is the percentage by which the read-out fell short of the control. By logP is commonly meant the decadic logarithm of the partition coefficient of the neutral form, usually between octanol and water. Read a high logP as a more lipophilic compound. Broadly, the pKa is the pH at which an ionisable group is half protonated. Higher therefore signals a weaker acid or stronger base. Consider `COc1cc2c(cc1OC)[C@H](CCC[C@H]1c3cc(OC)c(OC)cc3CCN1C)N(C)CC2`, for which the IC50 was determined as 3000 nM in series [2], 2600 nM in [4] and 3800 nM in [7]. For the same molecule, the inhibition worked out at 61% in [3]; 39% in [6]; 31% in series [8]; 36% in series [10]; 37% in series [11]; 39% in [12]. For the same molecule, the Ki in [1] worked out at 293 nM. The molecule further registered a logP in series [5] of 2.9. The pKa in series [9] amounted to 8.1.
In [1], `COc1ccc(CC2c3cc(OC)c(OC)cc3CCN2C)cc1OC` (configuration not stated) [LAUDANOSINE] came in with a Ki of 30000 nM.
As for `COc1cc2c(cc1OC)[C@@H](CCC[C@@H]1c3cc(OC)c(OC)cc3CCN1C)N(C)CC2`, the Ki in series [1] came out at 1880 nM.
On the same count and under the same terms, the result for `Cc1cc(N)c2ccccc2[n+]1CCCCCCCCCC[n+]1c(C)cc(N)c2ccccc21` [DEQUALINIUM CHLORIDE] reads 221 nM.
Still for that read-out and setting: as for `COc1cc2c(cc1OC)[C@@H](CCC[C@H]1c3cc(OC)c(OC)cc3CCN1C)N(C)CC2`, the figure is 1420 nM.
